pIC50: −log10 of the molar value. Active and inactive are the calls of the source. The rule behind the calls is not given here.
Tests used:
FaDu [1] = assay: Antiproliferative activity against human FADU cells assessed as fractional inhibition at 0.5 uM after 6 days in absence of irradiation by MTT assay; assay type: functional
Summary of the method: (§1)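 FaDu or SCC-25 cells were grown in DMEM with 10% FBS at 37 °C and 5% CO2. They were seeded at 1000 cells/well in 96-well plates for 24 h, then dosed with compound (fresh DMSO stock diluted in medium) or vehicle. After 1 h, X-rays were given with a sliding 5 mm lead shield, so one plate held 0, 2.5, 5 and 10 Gy columns. After 6 days, MTT (0.5 mg/mL, 45 min) was added, then DMSO, and A570 was read. Values were normalised to the unirradiated vehicle control. Fractional inhibition = 1 − surviving fraction.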

FaDu [2] = assay: Antiproliferative activity against human FADU cells assessed as fractional inhibition at 0.005 uM after 6 days in absence of irradiation by MTT assay; assay type: functional; summary of the method: as §1
SCC-25 [3] = assay: Selectivity ratio of IC50 for antiproliferative activity against human SCC25 cells assessed as reduction in colony formation unit to IC50 for antiproliferative activity against human SCC25 cells assessed as reduction in colony formation unit followed by irradiation with 5 Gy IR; assay type: functional
FaDu [4] = assay: Selectivity ratio of IC50 for antiproliferative activity against human FADU cells assessed as reduction in colony formation unit to IC50 for antiproliferative activity against human FADU cells assessed as reduction in colony formation unit followed by irradiation with 5 Gy IR; assay type: functional
FaDu [5] = assay: Synergistic antiproliferative activity against human FADU cells assessed as reduction in colony formation unit followed by irradiation with 5 Gy IR and measured after 10 to 14 days by crystal violet staining based assay; assay type: functional, cell-based
FaDu [6] = assay: Antiproliferative activity against human FADU cells assessed as fractional inhibition at 5 uM after 6 days in absence of irradiation by MTT assay; assay type: functional; summary of the method: as §1
FaDu [7] = assay: Synergistic antiproliferative activity against human FADU cells assessed as fractional inhibition at 0.5 uM preincubated for 1 hr followed by irradiation with 2.5 Gy IR and measured after 6 days by MTT assay (reference value: 0.131); assay type: functional; summary of the method: as §1
FaDu [8] = assay: Synergistic antiproliferative activity against human FADU cells assessed as fractional inhibition at 0.005 uM preincubated for 1 hr followed by irradiation with 5 Gy IR and measured after 6 days by MTT assay (reference value: 0.097); assay type: functional; summary of the method: as §1
FaDu [9] = assay: Synergistic antiproliferative activity against human FADU cells assessed as combination index at 5 uM preincubated for 1 hr followed by irradiation with 10 Gy IR and measured after 6 days by MTT assay; assay type: functional
Summary of the method: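 Combination index was calculated by the Chou–Talalay median-effect method from the 6-day MTT viability data of the single-plate compound/X-ray (2.5, 5, 10 Gy) design. CI < 1 denotes synergy, CI = 1 additivity and CI > 1 antagonism.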

SCC-25 [10] = assay: Synergistic antiproliferative activity against human SCC25 cells assessed as fractional inhibition at 0.05 uM preincubated for 1 hr followed by irradiation with 2.5 Gy IR and measured after 6 days by MTT assay (reference value: 0.011); assay type: functional
Summary of the method: (§2)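 SCC-25 cells seeded 1000/well in 96-well plates in DMEM/10% FBS and left 24 h. Drug or vehicle added, then after 1 h X-irradiated to 2.5, 5 or 10 Gy on one plate using a shifted lead shield. Plates incubated 6 days, then MTT (0.5 mg/mL, 45 min), DMSO solubilisation, absorbance at 570 nm. Fractional inhibition = 1 − fraction of surviving cells.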

SCC-25 [11] = assay: Synergistic antiproliferative activity against human SCC25 cells assessed as fractional inhibition at 0.5 uM preincubated for 1 hr followed by irradiation with 2.5 Gy IR and measured after 6 days by MTT assay (reference value: 0.011); assay type: functional; summary of the method: as §2
SCC-25 [12] = assay: Synergistic antiproliferative activity against human SCC25 cells assessed as fractional inhibition at 5 uM preincubated for 1 hr followed by irradiation with 2.5 Gy IR and measured after 6 days by MTT assay (reference value: 0.011); assay type: functional; summary of the method: as §2
SCC-25 [13] = assay: Synergistic antiproliferative activity against human SCC25 cells assessed as fractional inhibition at 0.05 uM preincubated for 1 hr followed by irradiation with 5 Gy IR and measured after 6 days by MTT assay (reference value: 0.133); assay type: functional; summary of the method: as §2
SCC-25 [14] = assay: Synergistic antiproliferative activity against human SCC25 cells assessed as fractional inhibition at 5 uM preincubated for 1 hr followed by irradiation with 5 Gy IR and measured after 6 days by MTT assay (reference value: 0.133); assay type: functional; summary of the method: as §2
SCC-25 [15] = assay: Synergistic antiproliferative activity against human SCC25 cells assessed as combination index at 0.005 uM preincubated for 1 hr followed by irradiation with 5 Gy IR and measured after 6 days by MTT assay; assay type: functional
Summary of the method: (§3)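 SCC-25 cells grown in DMEM with 10% FBS at 37 °C, 5% CO2, seeded 1000 cells/well in 96-well plates and left 24 h. Drug in DMSO, diluted in complete medium, added 1 h before X-irradiation. A movable 5 mm lead shield gave 0, 2.5, 5 or 10 Gy on one plate. After 6 days, MTT readout at 570 nm. Combination index by Chou–Talalay from viability data.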

SCC-25 [16] = assay: Synergistic antiproliferative activity against human SCC25 cells assessed as combination index at 0.05 uM preincubated for 1 hr followed by irradiation with 10 Gy IR and measured after 6 days by MTT assay; assay type: functional; summary of the method: as §3
FaDu [17] = assay: Induction of cell cycle arrest in human FADU cells at 0.5 uM by propidium iodide staining based flow cytometry; assay type: functional
Summary of the method: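 Cell-cycle distribution was measured by propidium iodide staining and flow cytometry. Readings were taken 6 and 24 h after compound alone, 5 Gy IR alone, or the combination, against control.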

FaDu [18] = assay: Synergistic induction of cell cycle arrest in human FADU cells at 0.5 uM followed by irradiation with 5Gy IR incubated for 6 hrs by propidium iodide staining based flow cytometry; assay type: functional
Summary of the method: (§4)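 FaDu or SCC-25 cells, untreated, given 5 Gy IR, drug, or drug plus 5 Gy. Cell-cycle distribution by propidium iodide staining and flow cytometry at 6 h and 24 h after treatment. G0/G1, S and G2/M fractions compared with control by t test.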

FaDu [19] = assay: Synergistic induction of cell cycle arrest in human FADU cells assessed as decrease in accumulation at S phase at 0.5 uM followed irradiation with 5Gy IR incubated for 24 hrs by propidium iodide staining based flow cytometry; assay type: functional; summary of the method: as §4
SCC-25 [20] = assay: Synergistic induction of apoptosis in human SCC25 cells at 0.5 uM followed irradiation with 5Gy IR incubated for 48 hrs by annexin V FITC and propidium iodide staining based flow cytometry; assay type: functional
Summary of the method: (§5)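 FaDu or SCC-25 cells, untreated, given 5 Gy IR, drug, or both. Apoptotic cells measured by annexin V flow cytometry 48 h after treatment. Percentage compared with control by t test.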

FaDu [21] = assay: Inhibition of cell migration in human FADU cells at 0.5 uM incubated for 12 and 24 hrs by microscopic analysis; assay type: functional, cell-based
Summary of the method: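 Scratch assay: 10^5 cells/well were grown to confluence in 12-well plates, with mitomycin C to block proliferation. Cells were treated with compound for 24 h, with or without 5 Gy IR, then scratched with a pipette tip, washed with PBS and given fresh medium. Imaging was at 0, 6, 12 and 24 h. % migration = gap decrease relative to the 0 h gap.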

FaDu [22] = assay: Synergistic induction of apoptosis in human FADU cells at 0.5 uM followed irradiation with 5Gy IR by annexin V FITC and propidium iodide staining based flow cytometry; assay type: functional, cell-based; details: TDE = time-dependent effect; summary of the method: as §5

COc1ccc2c(c1)N(CCO)C1=C(C(=O)OC1)C2c1ccccc1 (stereo not drawn)
fractional inhibitory concentration index (FICI) (FaDu [1]): 0.264 | fractional inhibitory concentration index (FICI) (FaDu [2]): 0.145 | Ratio IC50 (SCC-25 [3]): 2 | Ratio IC50 (FaDu [4]): 13 | inhibition (FaDu [5]): Dose-dependent effect | pIC50 (FaDu [5]; light or radiation study): 6.30 | fractional inhibitory concentration index (FICI) (FaDu [6]): 0.437 | fractional inhibitory concentration index (FICI) (FaDu [7]): 0.443 | fractional inhibitory concentration index (FICI) (FaDu [8]): 0.136 | CI (FaDu [9]): 0.314 | fractional inhibitory concentration index (FICI) (SCC-25 [10]): 0.74 | fractional inhibitory concentration index (FICI) (SCC-25 [11]): 0.452 | fractional inhibitory concentration index (FICI) (SCC-25 [12]): 0.531 | fractional inhibitory concentration index (FICI) (SCC-25 [13]): 0.05 | fractional inhibitory concentration index (FICI) (SCC-25 [14]): 0.728 | CI (SCC-25 [15]): 0.801 | CI (SCC-25 [16]): 1.056 | Activity (FaDu [17]): inactive | Activity (FaDu [18]): inactive | Activity (FaDu [19]): Active | fold change (FC) (SCC-25 [20]): 7 | inhibition (FaDu [21]): inactive | Activity (FaDu [22]): Tde

Source: ChEMBL document CHEMBL4364341, “Radiosensitization of Head and Neck Squamous Cell Carcinoma (HNSCC) by a Podophyllotoxin” (ACS Med Chem Lett, 2019)
